Source: PMC2696058 (Bioorganic & medicinal chemistry, 2009)

Columns and labels:
N^5CAIR synthetase = N^5CAIR synthetase (Escherichia coli, UniProt P09029); assay: Kinetic analysis, PK/LDH coupled ATPase assay; assay type: biochemical; conditions: for Inhibition of N^5CAIR synthetase by DMSO (non-aqueous) solutions: compound added as DMSO solution, not aqueous solution; for Mode of inhibition with respect to AIR / Mode of inhibition with respect to ATP: steady-state kinetics; for Mode of inhibition with respect to AIR: varied AIR; for Mode of inhibition with respect to ATP: varied ATP
N^5CAIR synthetase, sequence (P09029 whole entry): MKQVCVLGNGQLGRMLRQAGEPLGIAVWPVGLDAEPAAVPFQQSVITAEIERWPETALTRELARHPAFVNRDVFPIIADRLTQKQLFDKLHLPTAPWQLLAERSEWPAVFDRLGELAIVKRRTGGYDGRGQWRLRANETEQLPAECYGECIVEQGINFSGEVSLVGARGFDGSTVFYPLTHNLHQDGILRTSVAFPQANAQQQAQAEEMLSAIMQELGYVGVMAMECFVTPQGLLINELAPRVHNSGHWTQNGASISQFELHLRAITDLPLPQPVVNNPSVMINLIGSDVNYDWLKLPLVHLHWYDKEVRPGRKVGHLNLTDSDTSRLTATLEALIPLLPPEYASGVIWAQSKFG

[1] = Decomposition of compound solutions followed by TLC; assay type: physicochemical; conditions: aqueous solution
[2] = molecular target: T1, human AIR carboxylase:SAICAR synthetase (Homo sapiens, UniProt P22234); assay: Coupled assay against human bifunctional enzyme; assay type: biochemical; conditions: 200 μM compound, both activities assayed simultaneously
T1 sequence (P22234 1-425): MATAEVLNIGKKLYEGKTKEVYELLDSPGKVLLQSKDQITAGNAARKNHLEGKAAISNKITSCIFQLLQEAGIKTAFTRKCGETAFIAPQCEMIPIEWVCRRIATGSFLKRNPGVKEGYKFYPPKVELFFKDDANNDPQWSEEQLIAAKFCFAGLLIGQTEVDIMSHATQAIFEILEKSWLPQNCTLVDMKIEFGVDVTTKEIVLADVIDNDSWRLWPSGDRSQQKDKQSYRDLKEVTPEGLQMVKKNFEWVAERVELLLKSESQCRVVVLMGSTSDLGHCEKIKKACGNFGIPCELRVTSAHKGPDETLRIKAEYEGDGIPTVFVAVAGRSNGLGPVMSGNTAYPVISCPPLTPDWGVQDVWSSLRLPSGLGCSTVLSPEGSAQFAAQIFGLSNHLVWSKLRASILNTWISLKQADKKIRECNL
Summary of the method: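 His-tagged human bifunctional AIR carboxylase:SAICAR synthetase, expressed from a pET22b vector and purified on a cobalt affinity column, >95% pure by SDS-PAGE. The carboxylase and synthetase activities were measured together in one coupled assay, following a method previously described for the Gallus gallus bifunctional enzyme.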

In the case of `Cc1nonc1NC1(O)C(=O)c2ccccc2C1=O` [Compound 1], the “Inhibition of N^5CAIR synthetase by DMSO (non-aqueous) solutions” value (N^5CAIR synthetase) is reported as “neither compound resulted in inhibition” and the “Time to complete decomposition to ninhydrin” value [1] is reported as “approximately 30 minutes”.

In the case of `Cc1cc2nc3c(=O)[nH]c(=O)nc-3n(C[C@H](O)[C@H](O)[C@H](O)CO)c2cc1C` [Compound 14, riboflavin], the “Mode of inhibition with respect to AIR” value (N^5CAIR synthetase) is reported as “noncompetitive”, the “Mode of inhibition with respect to ATP” value (N^5CAIR synthetase) is reported as “noncompetitive” and the “Inhibition of either enzymatic activity (AIR carboxylase, SAICAR synthetase)” value (from here on “Inhibition of either enzymatic activity”) [2] is reported as “no inhibition”.

In the case of `CCN(CC)C(=O)CN1C(=O)C(=O)c2ccccc21` [Compound 7], the “Mode of inhibition with respect to AIR” value (N^5CAIR synthetase) is reported as “non-competitive”, the “Mode of inhibition with respect to ATP” value (N^5CAIR synthetase) is reported as “non-competitive” and the “Inhibition of either enzymatic activity” value [2] is reported as “no inhibition”.

For `Cc1nc(NC2(O)C(=O)c3ccccc3C2=O)cs1` [Compound 2], the “Inhibition of N^5CAIR synthetase by DMSO (non-aqueous) solutions” value (N^5CAIR synthetase) was “neither compound resulted in inhibition” and the “Time to complete decomposition to ninhydrin” value [1] was “around 45 minutes”.

In the case of `CCOC(=O)c1noc(C)c1-c1csc(CS(=O)(=O)c2ccc(Cl)cc2)n1` [Compound 13], the “Mode of inhibition with respect to AIR” value (N^5CAIR synthetase) is reported as “competitive”, the “Mode of inhibition with respect to ATP” value (N^5CAIR synthetase) is reported as “uncompetitive” and the “Inhibition of either enzymatic activity” value [2] is reported as “no inhibition”.
